# Measured values reported in ChEMBL document CHEMBL4043073, “Boronic Acid Modifications Enhance the Anti-Influenza A Virus Activities of Novel Quindoline Derivatives” (J Med Chem, 2017).
# Columns and labels:
# Canis lupus familiaris = species: Canis lupus familiaris; test: Inhibition of MAPK signaling-mediated nuclear import of viral RNP in MDCK cells infected with Influenza A virus (A/Puerto Rico/8/34(H1N1)) assessed as ERK1/2 phosphorylation at 5 uM preincubated with virus for 1 hr followed by viral infection after 4 hrs by Western blot method relative to control (reference value: 1.4); type: cell-based
# Outline: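 PR8 (MOI 1.0) pretreated with compound 1 h at 37 °C, then MDCK cells were kept in infecting medium with 5 or 10 μM for 4 h; ribavirin 50 μg/mL as comparator. Lysates were immunoblotted for phospho-ERK1/2, p38, NF-κB or Akt, with β-actin/GAPDH loading controls and AP/NBT-BCIP detection. Densitometry was normalised to uninfected cells (= 1.0); n = 3.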
# Influenza A virus = test: Antiviral activity against Influenza A virus (A/Puerto Rico/8/34(H1N1)) infected in MDCK cells assessed as reduction in virus-induced cytopathic effect after 48 hrs by crystal violet staining based assay; type: functional, cell-based; settings: A/Puerto Rico/8/1934(H1N1)
# Outline: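 MDCK cells infected with PR8 at MOI 0.1; compounds added in triplicate after inoculum removal. After 48 h cells were fixed with 4% formaldehyde and stained with 0.1% crystal violet. Dye was methanol-solubilised and read at 570 nm; IC50 was the concentration halving CPE.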
smiles,measurement,setting,value
O=C(Nc1ccccc1Nc1c2ccccc2nc2c1[nH]c1ccccc12)c1cccc(B(O)O)c1,fold change (FC),Canis lupus familiaris,0.7
same,IC50,Influenza A virus,5.1 µM
